Experiment: Inhibition of Escherichia coli DXR
Summary of the method: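 Recombinant E. coli DXR was used. Conversion of substrate DOXP to MEP was followed through the reaction's NADPH dependence, and IC50 was derived from this.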

| SMILES | IC50 [µM] |
| --- | --- |
| CC(=O)N(O)C/C=C(/c1ccccc1)P(=O)(O)O | > 30 |
| CC(=O)N(O)C/C=C(/c1cccc([N+](=O)[O-])c1)P(=O)(O)O | > 30 |
| CC(=O)N(O)C/C=C(\Br)P(=O)(O)O | 0.45 |
| CC(=O)N(O)C/C=C(/c1cccs1)P(=O)(O)O | 42 |
| CC(=O)N(O)C/C=C(/c1ccc([N+](=O)[O-])cc1)P(=O)(O)O | 34 |
| CC(=O)N(O)CCCP(=O)(O)O [FR-900098] | 0.032 |
| CC(=O)N(O)C/C=C(/c1ccsc1)P(=O)(O)O | > 30 |

Continued by falling IC50, values first:

| IC50 [µM] | SMILES |
| --- | --- |
| 16 | CC(=O)N(O)C/C=C(\c1ccc(C#N)cc1)P(=O)(O)O |
| 5.7 | CC(=O)N(O)C/C=C(\c1ccccc1)P(=O)(O)O |
| 5.5 | CC(=O)N(O)C/C=C(\c1ccc(Cl)c(Cl)c1)P(=O)(O)O |
| 0.059 | O=CN(O)CCC(c1ccc(Cl)c(Cl)c1)P(=O)(O)O (configuration not stated) |
| 0.034 | O=CN(O)CCCP(=O)(O)O [FOSMIDOMYCIN] |

From ChEMBL document CHEMBL1140666, “Synthesis and evaluation of alpha,beta-unsaturated alpha-aryl-substituted fosmidomycin analogues as DXR inhibitors” (Bioorg Med Chem Lett, 2007)
